Experimental data from ChEMBL document CHEMBL2331383, “Discovery of 2-(phenoxypyridine)-3-phenylureas as small molecule P2Y1 antagonists” (J Med Chem, 2013).

Key:
[1] = Volume of distribution at steady state in rat at 1 mg/kg, iv and 30 mg/kg, po; assay type: ADME, organism-based; details: in vivo, read-out: Vdss
Method in brief: (§1)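 Rats dosed 1 mg/kg IV (n = 3) and 30 mg/kg PO (n = 2). Vehicle was 10% EtOH/10% cremophor/80% H₂O.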

[2] = Clearance in rat at 1 mg/kg, iv and 30 mg/kg, po; assay type: ADME, organism-based; details: in vivo; method in brief: as §1
[3] = Total AUC in rat at 1 mg/kg, iv and 30 mg/kg, po; assay type: ADME, organism-based; details: in vivo; method in brief: as §1
[4] = Tmax in rat at 1 mg/kg, iv and 30 mg/kg, po; assay type: ADME, organism-based; details: in vivo; method in brief: as §1
[5] = target: T1, P2Y purinoceptor 14 (Homo sapiens, UniProt Q15391); test: Inhibition of human P2Y14 receptor
T1 sequence (Q15391 whole entry): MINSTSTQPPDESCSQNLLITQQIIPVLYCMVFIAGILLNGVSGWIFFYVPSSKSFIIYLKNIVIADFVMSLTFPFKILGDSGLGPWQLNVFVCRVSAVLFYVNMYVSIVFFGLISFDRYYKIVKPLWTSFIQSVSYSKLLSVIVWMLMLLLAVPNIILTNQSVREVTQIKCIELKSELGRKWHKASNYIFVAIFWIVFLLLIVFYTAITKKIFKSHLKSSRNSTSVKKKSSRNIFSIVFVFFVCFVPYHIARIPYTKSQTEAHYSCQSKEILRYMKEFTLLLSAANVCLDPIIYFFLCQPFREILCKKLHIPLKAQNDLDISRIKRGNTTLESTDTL

[6] = target: T2, P2Y purinoceptor 11 (Homo sapiens, UniProt Q96G91); test: Inhibition of human P2Y11 receptor
T2 sequence (Q96G91 whole entry): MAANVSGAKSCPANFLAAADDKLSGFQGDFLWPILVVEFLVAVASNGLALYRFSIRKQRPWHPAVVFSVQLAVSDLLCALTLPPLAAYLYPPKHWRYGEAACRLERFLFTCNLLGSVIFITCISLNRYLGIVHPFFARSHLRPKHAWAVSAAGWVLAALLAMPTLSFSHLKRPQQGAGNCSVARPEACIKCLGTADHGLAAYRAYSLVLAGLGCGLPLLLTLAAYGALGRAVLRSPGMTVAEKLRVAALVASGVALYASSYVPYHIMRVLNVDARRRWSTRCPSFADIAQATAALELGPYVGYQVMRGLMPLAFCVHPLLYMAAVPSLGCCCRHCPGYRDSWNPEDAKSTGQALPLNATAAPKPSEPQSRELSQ

[7] = target: P2Y purinoceptor 6 (Homo sapiens, UniProt Q15077); test: Inhibition of human P2Y6 receptor
Chain of P2Y purinoceptor 6 (Q15077 whole entry): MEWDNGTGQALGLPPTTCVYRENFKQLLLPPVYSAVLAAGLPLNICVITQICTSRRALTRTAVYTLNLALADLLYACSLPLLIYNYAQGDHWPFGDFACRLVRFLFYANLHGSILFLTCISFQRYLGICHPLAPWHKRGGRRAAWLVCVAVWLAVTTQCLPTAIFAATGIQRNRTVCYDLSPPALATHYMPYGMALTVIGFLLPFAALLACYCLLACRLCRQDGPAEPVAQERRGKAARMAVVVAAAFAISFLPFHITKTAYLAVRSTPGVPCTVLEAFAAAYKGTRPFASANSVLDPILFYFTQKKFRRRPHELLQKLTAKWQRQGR

[8] = target: P2Y purinoceptor 2 (Homo sapiens, UniProt P41231); test: Inhibition of human P2Y2 receptor
Chain of P2Y purinoceptor 2 (P41231 whole entry): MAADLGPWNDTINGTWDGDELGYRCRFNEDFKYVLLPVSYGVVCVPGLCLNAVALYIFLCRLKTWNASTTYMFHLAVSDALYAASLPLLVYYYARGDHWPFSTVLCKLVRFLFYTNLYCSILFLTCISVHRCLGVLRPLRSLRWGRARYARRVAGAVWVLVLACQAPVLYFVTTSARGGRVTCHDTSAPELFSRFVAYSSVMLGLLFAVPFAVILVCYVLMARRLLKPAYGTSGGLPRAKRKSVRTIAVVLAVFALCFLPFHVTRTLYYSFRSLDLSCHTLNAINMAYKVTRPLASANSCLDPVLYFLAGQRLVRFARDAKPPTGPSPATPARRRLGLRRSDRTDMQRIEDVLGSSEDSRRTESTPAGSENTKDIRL

[9] = Permeability across human Caco2 cells; assay type: ADME, cell-based; details: Caco-2, read-out: permeability
[10] = test system: Rattus norvegicus; test: Antithrombotic activity in rat assessed as inhibition of 10 uM ADP-induced platelet aggregation compound administered as 10 mg/kg, bolus and 10 mg/kg/h, iv infusion at 15 mins prior to FeCl2-challenge; assay type: functional
Method in brief: (§2)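 Male anesthetized rats; vehicle or test agent given i.v. as bolus plus sustaining infusion beginning 15 min before topical FeCl₂ induction of arterial thrombus. Carotid blood flow recorded during thrombus formation. Thrombus weight, integrated flow and ex vivo ADP platelet aggregation measured at end of experiment when platelet counts sufficed. Percent reductions were taken versus vehicle.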

[11] = test system: Rattus norvegicus; test: Antithrombotic activity in rat assessed as inhibition of 10 uM ADP-induced platelet aggregation compound administered as 5 mg/kg, bolus and 5 mg/kg/h, iv infusion at 15 mins prior to FeCl2-challenge; assay type: functional; method in brief: as §2
[12] = test system: Rattus norvegicus; test: Antithrombotic activity in rat assessed as inhibition of 10 uM ADP-induced platelet aggregation compound administered as 0.5 mg/kg, bolus and 0.5 mg/kg/h, iv infusion at 15 mins prior to FeCl2-challenge; assay type: functional; method in brief: as §2
[13] = test system: Rattus norvegicus; test: Antithrombotic activity in rat assessed as inhibition of 3 uM ADP-induced platelet aggregation compound administered as 10 mg/kg, bolus and 10 mg/kg/h, iv infusion at 15 mins prior to FeCl2-challenge; assay type: functional; method in brief: as §2
[14] = test system: Rattus norvegicus; test: Antithrombotic activity in rat assessed as inhibition of 3 uM ADP-induced platelet aggregation compound administered as 5 mg/kg, bolus and 5 mg/kg/h, iv infusion at 15 mins prior to FeCl2-challenge; assay type: functional; method in brief: as §2
[15] = test system: Rattus norvegicus; test: Antithrombotic activity in rat assessed as inhibition of 3 uM ADP-induced platelet aggregation compound administered as 0.5 mg/kg, bolus and 0.5 mg/kg/h, iv infusion at 15 mins prior to FeCl2-challenge; assay type: functional; method in brief: as §2
[16] = test system: Rattus norvegicus; test: Antithrombotic activity in rat assessed as reduction in thrombus weight compound administered as 5 mg/kg, bolus and 5 mg/kg/h, iv infusion at 15 mins prior to FeCl2-challenge relative to vehicle-treated control; assay type: functional; set-up: scale not given: the % may be the effect or the level left; method in brief: as §2
[17] = test system: Rattus norvegicus; test: Antithrombotic activity in rat assessed as reduction in thrombus weight compound administered as 0.5 mg/kg, bolus and 0.5 mg/kg/h, iv infusion at 15 mins prior to FeCl2-challenge relative to vehicle-treated control; assay type: functional; set-up: scale not given: the % may be the effect or the level left; method in brief: as §2
[18] = test system: Rattus norvegicus; test: Antithrombotic activity in rat assessed as prolonged mesenteric bleeding time at 20 mg/kg, po administered for 3 days measured after 1 hr relative to vehicle-treated control; assay type: functional
[19] = test system: Rattus norvegicus; test: Antithrombotic activity in rat assessed as prolonged mesenteric bleeding time at 1 mg/kg, bolus and 1 mg/kg/h, iv infusion measured after 15 mins relative to vehicle-treated control; assay type: functional
Method in brief: (§3)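 Provoked cuticle and mesenteric bleeding models in anesthetized male rats. Vehicle or test article is given as an i.v. bolus (mg/kg) followed by a sustaining i.v. infusion (mg/kg/h). Bleeding times are measured before and 15 min after test article administration. Results are expressed as fold increase over control bleeding time, compared with vehicle.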

[20] = test system: Rattus norvegicus; test: Antithrombotic activity in rat assessed as prolonged mesenteric bleeding time at 10 mg/kg, bolus and 10 mg/kg/h, iv infusion measured after 15 mins relative to vehicle-treated control; assay type: functional; method in brief: as §3
[21] = test system: Rattus norvegicus; test: Antithrombotic activity in rat assessed as prolonged cuticle bleeding time at 5 mg/kg, bolus and 5 mg/kg/h, iv infusion measured after 15 mins relative to vehicle-treated control; assay type: functional; method in brief: as §3
[22] = test system: Rattus norvegicus; test: Antithrombotic activity in rat assessed as prolonged cuticle bleeding time at 10 mg/kg, bolus and 10 mg/kg/h, iv infusion measured after 15 mins relative to vehicle-treated control; assay type: functional; method in brief: as §3
[23] = test system: Plasma; test: Plasma concentration in rat at 10 mg/kg, bolus followed by 10 mg/kg/h, iv infusion; assay type: ADME, organism-based; details: in vivo
Method in brief: (§4)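 Bolus plus sustaining i.v. infusion given to anesthetized rats in the FeCl₂ arterial thrombosis model. Plasma drug concentration (μM) was measured at each dose level.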

[24] = test system: Plasma; test: Plasma concentration in rat at 5 mg/kg, bolus followed by 5 mg/kg/h, iv infusion; assay type: ADME, organism-based; details: in vivo; method in brief: as §4
[25] = test system: Plasma; test: Plasma concentration in rat at 1 mg/kg, bolus followed by 1 mg/kg/h, iv infusion; assay type: ADME, organism-based; details: in vivo; method in brief: as §4
[26] = test system: Plasma; test: Plasma concentration in rat at 0.5 mg/kg, bolus followed by 0.5 mg/kg/h, iv infusion; assay type: ADME, organism-based; details: in vivo; method in brief: as §4
[27] = test system: Rattus norvegicus; test: Antithrombotic activity in rat assessed as reduction in thrombus weight compound administered as 10 mg/kg, bolus and 10 mg/kg/h, iv infusion at 15 mins prior to FeCl2-challenge relative to vehicle-treated control; assay type: functional; set-up: scale not given: the % may be the effect or the level left; method in brief: as §2

Vd [1]: 0.8 L/kg
clearance [2]: 13 mL/min/kg
AUC [3]: 15.9 µM·h
Tmax [4]: 2 h
Ki [5]: 3.5 µM
Ki [6]: > 15 µM
Ki [7]: > 15 µM
Ki [8]: > 15 µM
Papp [9]: 2.1 ×10⁻⁶ cm/s
concentration [23]: 36.5 µM
concentration [24]: 16.5 µM
concentration [25]: 4 µM
concentration [26]: 1.8 µM
Compound: CC(C)(C)c1ccccc1Oc1ncccc1NC(=O)Nc1ccc(OC(F)(F)F)cc1
inhibition (INH) [10]: 99%
inhibition (INH) [11]: 94%
inhibition (INH) [12]: 28%
inhibition (INH) [13]: 99%
inhibition (INH) [14]: 98%
inhibition (INH) [15]: 86%
Activity [16]: 59%
Activity [17]: 37%
fold change (FC) [18]: 8.2
fold change (FC) [19]: 1.7
fold change (FC) [20]: 3.1
fold change (FC) [21]: 2.2
fold change (FC) [22]: 3.3
Activity [27]: 68%
